Measurements from ChEMBL document CHEMBL1121949, “Species- or isozyme-specific enzyme inhibitors. 8. Synthesis of disubstituted two-substrate condensation products as inhibitors of rat adenylate kinases” (J Med Chem, 1982).
Values joined by “and” are separate entries in the source; they are usually repeats but may differ in a detail not shown here. Equal values may be shown once.

Legend:
[1] = Relative potency inhibitory calculated as the ratio of AK-II/AK-M
[2] = target: T1, Adenylate kinase 2, mitochondrial (Rattus norvegicus, UniProt P29410); assay: Inhibitory activity against rat adenylate kinase II was determined in the presence of ATP, competitive inhibition
Procedure, shortened: (§1)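 Rat adenylate kinase isozymes AK II or AK-M were used, with AMP or ATP as the varied substrate. Substrate and inhibitor constants (Ki) came from steady-state kinetics. ATP derivatives, and P1,P5-pentaphosphate derivatives with Ki above 0.10 mM, were added as 1:1 Mg complexes, made by adding MgSO4 to their stock solutions.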

[3] = target: T2, Adenylate kinase isoenzyme 1 (Rattus norvegicus, UniProt P39069); assay: Inhibitory activity against rat Adenylate kinase M isoenzyme in the presence of ATP competitive inhibition
T2 sequence (P39069 whole entry): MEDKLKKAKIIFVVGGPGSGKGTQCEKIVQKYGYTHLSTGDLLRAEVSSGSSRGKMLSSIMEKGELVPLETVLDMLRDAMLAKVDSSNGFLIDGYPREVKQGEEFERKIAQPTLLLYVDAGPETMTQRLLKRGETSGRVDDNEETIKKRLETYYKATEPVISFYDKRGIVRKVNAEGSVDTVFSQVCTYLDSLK

[4] = Inhibitory potency against AK II was calculated using the equation KM(ATP) / Ki(ATP varied)
[5] = Inhibitory potency against AK M was calculated using the equation KM(ATP) / Ki(ATP varied)
[6] = target: T2, Adenylate kinase isoenzyme 1; assay: Inhibitory activity against rat Adenylate kinase M isoenzyme in the presence of ATP non competitive inhibition; procedure, shortened: as §1
[7] = target: T2, Adenylate kinase isoenzyme 1; assay: Inhibitory activity against rat Adenylate kinase M isoenzyme in the presence of ATPnon competitive inhibition; procedure, shortened: as §1
[8] = target: T1, Adenylate kinase 2, mitochondrial; assay: Inhibitory activity against rat adenylate kinase II was determined in the presence of ATP, competitive inhibition
[9] = target: T2, Adenylate kinase isoenzyme 1; assay: Inhibitory activity against rat Adenylate kinase M isoenzyme in the presence of ATP; procedure, shortened: as §1
[10] = target: T2, Adenylate kinase isoenzyme 1; assay: Inhibitory activity against rat Adenylate kinase M isoenzyme in the presence of AMP; procedure, shortened: as §1
[11] = target: T1, Adenylate kinase 2, mitochondrial; assay: Inhibitory activity against rat adenylate kinase II was determined in the presence of AMP; procedure, shortened: as §1
[12] = target: T1, Adenylate kinase 2, mitochondrial; assay: Inhibitory activity against rat adenylate kinase II was determined in the presence of ATP; procedure, shortened: as §1
[13] = target: T1, Adenylate kinase 2, mitochondrial; assay: Inhibitory activity against rat adenylate kinase II was determined in the presence of ATP, non competitive inhibition; procedure, shortened: as §1
[14] = Inhibitory activity against rat adenylate kinase M (AK-M)isoenzyme in the presence of AMP competitive inhibition; procedure, shortened: as §1
[15] = Inhibitory activity against rat adenylate kinase M (AK-M)isoenzyme in the presence of ATP competitive inhibition; procedure, shortened: as §1
[16] = Inhibitory activity against rat adenylate kinase M (AK-M)isoenzyme in the presence of ATP non competitive; procedure, shortened: as §1
[17] = Inhibitory activity against rat adenylate kinase M (AK-M)isoenzyme in the presence of AMP non competitive; procedure, shortened: as §1
[18] = target: T1, Adenylate kinase 2, mitochondrial; assay: Inhibitory activity against rat adenylate kinase II was determined in the presence of AMP, non competitive inhibition; procedure, shortened: as §1
[19] = target: T1, Adenylate kinase 2, mitochondrial; assay: Inhibitory activity against rat adenylate kinase II was determined in the presence of AMP, competitive inhibition; procedure, shortened: as §1
[20] = target: T1, Adenylate kinase 2, mitochondrial; assay: Inhibitory activity against rat adenylate kinase II was determined in the presence of AMP, competitive and non competitive inhibition; procedure, shortened: as §1
[21] = target: T2, Adenylate kinase isoenzyme 1; assay: Inhibitory activity against rat Adenylate kinase M isoenzyme in the presence of ATP non competitive inhibition

Row | Relative inhibitory potency [1] | Inhibitory potency [4] | Inhibitory potency [5] | Ki [8] | Structure (SMILES) | further results
1 | 0.11 | 0.2 | 1.9 |  | CCC[C@H](OP(=O)(O)OP(=O)(O)OP(=O)(O)O)[C@H]1OC(n2cnc3c(N)ncnc32)[C@H](O)[C@@H]1O (stereo partly specified) | Ki [2]: 450 µM; Ki [3]: 300 µM
2 |  | 0.045 | < 0.21 |  | C[C@H](OP(=O)(O)OP(=O)(O)OP(=O)(O)O)[C@H]1OC(n2cnc3c(N)ncnc32)[C@H](O)[C@@H]1O (stereo partly specified) | Ki [6]: 1800 µM; Ki [2]: 2000 µM
3 | > 2.4 | 0.2 | < 0.084 | 450 µM | CCC[C@@H](OP(=O)(O)OP(=O)(O)OP(=O)(O)O)[C@H]1OC(n2cnc3c(N)ncnc32)[C@H](O)[C@@H]1O (stereo partly specified) | Ki [7]: 4500 µM
4 |  |  |  |  | CCSc1nc2c(N)ncnc2n1[C@@H]1O[C@H](COP(=O)(O)OP(=O)(O)OP(=O)(O)O)[C@@H](O)[C@H]1O | Ki [9]: 6100 µM
5 |  |  |  |  | Nc1ncnc2c1ncn2[C@@H]1O[C@H](COP(=O)(O)O)[C@@H](O)[C@H]1O [ADENOSINE PHOSPHATE] | Km [10]: 580 µM; Ki [11]: 80 µM
6 | 0.13 |  |  |  | C[C@@H](OP(=O)(O)OP(=O)(O)OP(=O)(O)O)[C@H]1OC(n2cnc3c(N)ncnc32)[C@H](O)[C@@H]1O (stereo partly specified) | Ki [12]: 2200 µM; Ki [9]: 1800 µM
7 |  |  |  |  | Nc1ncnc2c1ncn2[C@@H]1O[C@H](COP(=O)(O)OP(=O)(O)OP(=O)(O)O)[C@@H](O)[C@H]1O [ADENOSINE TRIPHOSPHATE] | Ki [13]: 90 µM; Ki [6]: 570 µM
8 | 5.9 | 1120 | 190 | 0.06 µM and 0.08 µM | CCSc1nc2c(N)ncnc2n1C1O[C@H](COP(=O)(O)OP(=O)(O)OP(=O)(O)OP(=O)(O)OP(=O)(O)OC[C@H]2OC(n3cnc4c(N)ncnc43)[C@H](O)[C@@H]2O)[C@@H](O)[C@H]1O (stereo partly specified) | Ki [14]: 3.5 µM; Ki [15]: 3 µM
9 | > 22 | 14 | < 0.63 | 10 µM and 6.4 µM | CCSc1nc2c(N)ncnc2n1C1O[C@H](COP(=O)(O)OP(=O)(O)OP(=O)(O)OP(=O)(O)OP(=O)(O)OC[C@H]2OC(n3c(SCC)nc4c(N)ncnc43)[C@H](O)[C@@H]2O)[C@@H](O)[C@H]1O (stereo partly specified) | Ki [16]: 600 µM; Ki [17]: 900 µM
10 | 3.3 | 60 | 18.4 | 1.5 µM | CCSc1nc2c(N)ncnc2n1C1O[C@H](COP(=O)(O)OP(=O)(O)OP(=O)(O)OP(=O)(O)OP(=O)(O)O[C@H](C)[C@H]2OC(n3cnc4c(N)ncnc43)[C@H](O)[C@@H]2O)[C@@H](O)[C@H]1O (stereo partly specified) | Ki [14]: 31 µM; Ki [15]: 31 µM; Ki [18]: 2.8 µM
11 | > 1.8 | 0.17 | < 0.095 |  | Nc1ncnc2c1ncn2C1O[C@H](CCP(=O)(O)OP(=O)(O)OP(=O)(O)O)[C@@H](O)[C@H]1O (stereo partly specified) | Ki [19]: 540 µM; Ki [6]: 4000 µM
12 | 0.36 | 1.7 | 4.8 | 52 µM | CCC[C@@H](OP(=O)(O)OP(=O)(O)OP(=O)(O)OP(=O)(O)OP(=O)(O)OC[C@H]1OC(n2c(SCC)nc3c(N)ncnc32)[C@H](O)[C@@H]1O)[C@H]1OC(n2cnc3c(N)ncnc32)[C@H](O)[C@@H]1O (stereo partly specified) | Ki [14]: 160 µM; Ki [15]: 120 µM; Ki [20]: 63 µM
13 |  |  |  |  | Nc1ncnc2c1ncn2[C@@H]1O[C@H](CO)[C@@H](O)[C@H]1O [ADENOSINE] | Ki [13]: 87000 µM; Ki [21]: 82000 µM; Ki [18]: 92000 µM
